Results published in ChEMBL document CHEMBL1153092, “Discovery of novel thieno[2,3-d]pyrimidin-4-yl hydrazone-based inhibitors of cyclin D1-CDK4: synthesis, biological evaluation and structure-activity relationships. Part 2” (Bioorg Med Chem, 2009).
Values after ≈ are worked out from the molar mass of the structure shown. Active and inactive are the calls of the source. The calls are words filed in the database; no cut-off is given here.

Experiments:
[1] = test system: HCT-116; test: Antitumor activity against human HCT116 cells xenografted in BALB/c mouse assessed as maximum tumor volume inhibition rate at 300 mg/kg, iv qd for 4 days measured 7 days post dose; type: functional
Summary of the method: (§1)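 HCT116 tumour cells implanted s.c. in right hind limb of male BALB/c-nu/nu mice aged 5 or 6 weeks. Dosing began once tumours averaged 80–100 mm³, with compound in 20% Captisol solution given iv or po once daily for 4 days (qdx4). Tumour volume was measured periodically by caliper and body weight was followed. Maximum inhibition of tumour volume and maximum body weight loss are reported with their day after first dose. Deaths were scored as from toxicity or from tumour, out of 5 mice.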

[2] = target: Cyclin-dependent kinase 4/cyclin D1 (Homo sapiens, UniProt P11802); test: Inhibition of CDK4/Cyclin D1 expressed in Sf9 cells assessed as inhibition of Rb phosphorylation
Sequence of Cyclin-dependent kinase 4/cyclin D1 (P11802 whole entry): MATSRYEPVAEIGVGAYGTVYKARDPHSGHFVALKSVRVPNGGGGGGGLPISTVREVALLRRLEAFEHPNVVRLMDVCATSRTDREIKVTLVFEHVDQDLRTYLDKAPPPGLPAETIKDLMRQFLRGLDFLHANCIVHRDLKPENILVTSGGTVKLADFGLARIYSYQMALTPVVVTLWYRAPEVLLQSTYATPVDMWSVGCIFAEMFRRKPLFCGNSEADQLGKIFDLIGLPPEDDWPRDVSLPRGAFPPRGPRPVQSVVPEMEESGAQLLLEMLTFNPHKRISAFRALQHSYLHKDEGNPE
Sequence of Cyclin-dependent kinase 4/cyclin D1 (P24385 whole entry, further chain): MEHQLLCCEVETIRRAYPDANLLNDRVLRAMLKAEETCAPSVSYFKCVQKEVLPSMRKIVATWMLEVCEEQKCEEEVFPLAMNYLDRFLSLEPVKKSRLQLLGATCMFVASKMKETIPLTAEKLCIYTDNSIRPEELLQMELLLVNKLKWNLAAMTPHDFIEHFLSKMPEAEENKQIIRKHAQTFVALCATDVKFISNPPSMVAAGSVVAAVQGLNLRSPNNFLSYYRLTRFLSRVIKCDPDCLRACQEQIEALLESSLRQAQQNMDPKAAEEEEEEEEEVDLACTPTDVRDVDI
Summary of the method: (§2)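 CDK4/cyclin D1 or CDK2/cyclin E was purified from baculovirus-infected Sf-9 cells. The substrate was bacterial GST-Rb on glutathione-sepharose beads, with [³³P]ATP. Reactions ran 30 min at 30 °C in filter plates, were washed four times and counted. IC₅₀ (µg/mL) came from dose–response curves, as the mean of at least two determinations.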

[3] = Aqueous solubility of compound; type: physicochemical; conditions: water (aqueous)
[4] = test system: Mus musculus; test: Toxicity in human HCT116 cells xenografted BALB/c mouse assessed as mouse mortality at 300 mg/kg, iv qd for 4 days; type: organism-based, HCT-116; parameters: dose 300 mg/kg, route intravenous; conditions: in vivo, 96 h
Summary of the method: (§3)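 HCT116 cells implanted subcutaneously in right hind limb of male BALB/c-nu/nu mice aged 5 or 6 weeks; dosing began once tumours averaged 80–100 mm³. Compound in 20% Captisol solution given iv or po once daily for 4 days (qdx4). Tumour volume measured periodically by caliper. Deaths scored as toxicity deaths/tumour deaths/mice used, n=5 per group.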

[5] = test system: HCT-116; test: Antitumor activity against human HCT116 cells xenografted in BALB/c mouse assessed as tumor induced mouse death at 300 mg/kg, iv qd for 4 days; type: functional, organism-based; parameters: dose 300 mg/kg; summary of the method: as §1
[6] = test system: PC-6; test: Cytotoxicity against human PC6 cells after 3 days by MTT assay; type: functional, cell-based; conditions: PC-6, 72 h
Summary of the method: (§4)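 Cells (PC-6 shown) were kept in RPMI 1640 with 10% FBS and plated on day 0. Compound, serially diluted in DMSO, was added on day 1 at ten concentrations. Viable cells were counted by MTT after 3 days of culture. The 50% growth-inhibition concentration was solved from 100×[(T−T₀)/(C−T₀)]=50, where T₀ is the optical density at time zero.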

[7] = target: Cyclin-dependent kinase 2/cyclin E1 (Homo sapiens, UniProt P24941); test: Inhibition of CDK2/Cyclin E expressed in Sf9 cells assessed as inhibition of Rb phosphorylation; summary of the method: as §2
[8] = test system: HCT-116; test: Cytotoxicity against human HCT116 cells after 3 days by MTT assay; type: functional, cell-based; conditions: HCT-116, 72 h; summary of the method: as §4
[9] = test system: Mus musculus; test: Toxicity in human HCT116 cells xenografted BALB/c mouse assessed as maximum body weight loss rate at 300 mg/kg, iv qd for 4 days measured 1 days post dose; type: organism-based, HCT-116; parameters: dose 300 mg/kg, route intravenous; conditions: in vivo, 24 h; summary of the method: as §1
[10] = test system: HCT-116; test: Cell cycle arrest in human HCT116 cells assessed as accumulation at G1 phase at 50 ng/mL after 16 hrs using propidium iodide staining by flow cytometry; type: functional
Summary of the method: (§5)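 HCT116 cells were treated for 16 h with compound at concentrations in ng/mL, with DMSO as control. Cells were then collected and their DNA content was analysed by flow cytometry. The percentages of cells in G0/G1, S and G2/M were quantified.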

[11] = Selectivity for CDK4/Cyclin D1 over CDK2/Cyclin E
Summary of the method: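 Selectivity was calculated as CDK2 IC₅₀ divided by CDK4 IC₅₀, using the Rb-phosphorylation kinase assay values.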

[12] = test system: HCT-116; test: Antitumor activity against human HCT116 cells xenografted in BALB/c mouse assessed as tumor induced mouse death at 260 mg/kg, iv qd for 4 days; type: functional, organism-based; parameters: dose 260 mg/kg; summary of the method: as §1
[13] = test system: HCT-116; test: Antitumor activity against human HCT116 cells xenografted in BALB/c mouse assessed as maximum tumor volume inhibition rate at 260 mg/kg, iv qd for 4 days measured 5 days post dose; type: functional; summary of the method: as §1
[14] = test system: HCT-116; test: Cell cycle arrest in human HCT116 cells assessed as accumulation at G1 phase at 100 ng/mL after 16 hrs using propidium iodide staining by flow cytometry; type: functional; summary of the method: as §5
[15] = test system: HCT-116; test: Cell cycle arrest in human HCT116 cells assessed as decrease in accumulation at G2/M phase at 100 ng/mL after 16 hrs using propidium iodide staining by flow cytometry; type: functional, cell-based; summary of the method: as §5
[16] = test system: Mus musculus; test: Toxicity in human HCT116 cells xenografted BALB/c mouse assessed as maximum body weight loss rate at 260 mg/kg, iv qd for 4 days; type: organism-based, HCT-116; parameters: dose 260 mg/kg, route intravenous; conditions: in vivo, 96 h; summary of the method: as §1
[17] = test system: Mus musculus; test: Toxicity in human HCT116 cells xenografted BALB/c mouse assessed as mouse mortality at 260 mg/kg, iv qd for 4 days; type: organism-based, HCT-116; parameters: dose 260 mg/kg, route intravenous; conditions: in vivo, 96 h; summary of the method: as §3
[18] = test system: HCT-116; test: Cell cycle arrest in human HCT116 cells assessed as decrease in accumulation at S phase at 100 ng/mL after 16 hrs using propidium iodide staining by flow cytometry; type: functional, cell-based; summary of the method: as §5
[19] = test system: Mus musculus; test: Toxicity in human HCT116 cells xenografted BALB/c mouse assessed as mouse mortality at 350 mg/kg, po qd for 4 days; type: organism-based, HCT-116; parameters: dose 350 mg/kg, route oral; conditions: in vivo, 96 h; summary of the method: as §3
[20] = test system: HCT-116; test: Antitumor activity against human HCT116 cells xenografted in BALB/c mouse assessed as maximum tumor volume inhibition rate at 350 mg/kg, po qd for 4 days measured 6 days post dose; type: functional; summary of the method: as §1
[21] = test system: Mus musculus; test: Toxicity in human HCT116 cells xenografted BALB/c mouse assessed as maximum body weight loss rate at 350 mg/kg, po qd for 4 days measured 5 days post dose; type: organism-based, HCT-116; parameters: dose 350 mg/kg, route oral; conditions: in vivo, 120 h; summary of the method: as §1
[22] = test system: HCT-116; test: Antitumor activity against human HCT116 cells xenografted in BALB/c mouse assessed as maximum tumor volume inhibition rate at 300 mg/kg, iv qd for 4 days measured 9 days post dose; type: functional; summary of the method: as §1
[23] = test system: HCT-116; test: Antitumor activity against human HCT116 cells xenografted in BALB/c mouse assessed as tumor induced mouse death at 350 mg/kg, po qd for 4 days; type: functional, organism-based; parameters: dose 350 mg/kg; summary of the method: as §1
[24] = test system: HCT-116; test: Cell cycle arrest in human HCT116 cells assessed as accumulation at G1 phase at 60 ng/mL after 16 hrs using propidium iodide staining by flow cytometry; type: functional; summary of the method: as §5
[25] = test system: Mus musculus; test: Toxicity in human HCT116 cells xenografted BALB/c mouse assessed as maximum body weight loss rate at 300 mg/kg, iv qd for 4 days measured 7 days post dose; type: organism-based, HCT-116; parameters: dose 300 mg/kg, route intravenous; conditions: in vivo, 168 h; summary of the method: as §1

IC50 [2] [nM]	IC50 [7] [nM]	Selectivity ratio [11]	Structure (SMILES)	IC50 [6] [µg/mL]	IC50 [8] [µg/mL]	other results
93	492	5.3	CC(C)(C)c1cc2c(N/N=C/c3ccc4c(c3)CNCC4)ncnc2s1	0.069 (≈ 0.189 µM)	0.107 (≈ 0.293 µM)	
> 47900	2920		CN(C)S(=O)(=O)c1ccc(/C=N/Nc2ncnc3sc(C(C)(C)C)cc23)cc1	2.12 (≈ 5.08 µM)	1.42 (≈ 3.4 µM)	
61.9	4710	76.2	CC(C)(C)c1cc2c(N/N=C/c3ccc(CN)cc3)ncnc2s1	0.214 (≈ 0.63 µM)	0.334 (≈ 0.984 µM)	
1970	> 64400	> 33	CC(C)(C)c1cc2c(N/N=C/c3ccccc3)ncnc2s1	6.54 (≈ 21.1 µM)		
2760	1100	0.4	CC(C)(C)c1cc2c(N/N=C/c3ccc(C(=O)O)cc3)ncnc2s1	7.22 (≈ 20.4 µM)	9.99 (≈ 28.2 µM)	
203	7620	37.5	CC(C)N1Cc2ccc(/C=N/Nc3ncnc4sc(C(C)(C)C)cc34)cc2C1	0.134 (≈ 0.34 µM)	0.206 (≈ 0.523 µM)	
1170	764	0.7	CC(C)(C)c1cc2c(N/N=C/c3ccc(CO)cc3)ncnc2s1	0.556 (≈ 1.63 µM)	0.665 (≈ 1.95 µM)	
263	2740	10.4	CN1Cc2ccc(/C=N/Nc3ncnc4sc(C(C)(C)C)cc34)cc2C1	0.05 (≈ 0.137 µM)	0.088 (≈ 0.241 µM)	
70.7	2990	42.3	CN(C)Cc1cccc(/C=N/Nc2ncnc3sc(C(C)(C)C)cc23)c1	0.598 (≈ 1.63 µM)	0.405 (≈ 1.1 µM)	
70.4	729	10.4	CN(CCO)Cc1ccc(/C=N/Nc2ncnc3sc(C(C)(C)C)cc23)cc1	0.124 (≈ 0.312 µM)	0.169 (≈ 0.425 µM)	
> 61300	33700		CC(C)(C)c1cc2c(N/N=C/c3ccc(O)cc3)ncnc2s1	> 10	0.844 (≈ 2.59 µM)	
> 54300	> 54300		COC(=O)c1ccc(/C=N/Nc2ncnc3sc(C(C)(C)C)cc23)cc1			
152	3800	25	CN(C)Cc1cccc(/C=N/Nc2ncnc3sc(C(C)(C)C)cc23)n1	0.381 (≈ 1.03 µM)	0.419 (≈ 1.14 µM)	solubility [3]: 44 µg/mL (≈ 119 µM)
210	1630	7.8	CN(C)Cc1ccc(/C=N/Nc2ncnc3sc(C(C)(C)C)cc23)cc1	0.107 (≈ 0.291 µM)	0.128 (≈ 0.348 µM)	

Structure (SMILES)	IC50 [2] [nM]	IC50 [7] [nM]	Selectivity ratio [11]	IC50 [6] [µg/mL]	IC50 [8] [µg/mL]	other results
CC(C)(C)c1cc2c(N/N=C/c3ccc4c(c3)CCNC4)ncnc2s1	104	1750	16.8	0.049 (≈ 0.134 µM)	0.046 (≈ 0.126 µM)	inhibition in vivo at 300 mg/kg [1]: 5%; solubility [3]: 8.5 µg/mL (≈ 23.3 µM); Activity [4]: Non-toxic; Activity [5]: Active; Activity [9]: 2.2%; Activity [10]: 56%
CC(C)(C)c1cc2c(N/N=C/c3ccc4c(c3)CNC4)ncnc2s1	236	1480	6.3	0.071 (≈ 0.202 µM)	0.111 (≈ 0.316 µM)	solubility [3]: 2.8 µg/mL (≈ 7.97 µM); Activity [12]: Active; inhibition in vivo at 260 mg/kg [13]: 61%; Activity [14]: 62%; Activity [15]: Active; Activity [16]: < 0%; Activity [17]: Non-toxic; Activity [18]: Active
CNCc1ccc(/C=N/Nc2ncnc3sc(C(C)(C)C)cc23)cc1	107	1920	17.9	0.044 (≈ 0.124 µM)	0.056 (≈ 0.158 µM)	Activity [19]: Non-toxic; solubility [3]: 783 µg/mL (≈ 2220 µM); Activity [4]: Non-toxic; inhibition in vivo at 350 mg/kg [20]: 57%; Activity [5]: Active; Activity [21]: 16%; inhibition in vivo at 300 mg/kg [22]: 54%; Activity [23]: Active; Activity [24]: 57%; Activity [25]: 9.7%
